# From ChEMBL document CHEMBL3734675, “Synthesis, antimycobacterial and antibacterial activity of fluoroquinolone derivatives containing an 3-alkoxyimino-4-(cyclopropylanimo)methylpyrrolidine moiety” (2015)
# How the values were obtained:
# Assay type in all cases: functional
# Escherichia coli [1] = experiment: Antibacterial activity against Escherichia coli ATCC 25922 after 18 to 24 hrs by two-fold serial dilution method
# Method in brief: (§1)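 Twofold serial dilution in agar media against Gram-positive and Gram-negative strains. Plates incubated at 35 °C for 18–24 h. MIC read as the lowest compound concentration giving complete inhibition of bacterial growth.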
# Escherichia coli [2] = experiment: Antibacterial activity against extended-spectrum beta-lactamase producing Escherichia coli 14-1 after 18 to 24 hrs by two-fold serial dilution method; method in brief: as §1
# Escherichia coli [3] = experiment: Antibacterial activity against extended-spectrum beta-lactamase producing Escherichia coli 14-2 after 18 to 24 hrs by two-fold serial dilution method; method in brief: as §1
# Escherichia coli [4] = experiment: Antibacterial activity against Escherichia coli 14-1 after 18 to 24 hrs by two-fold serial dilution method; method in brief: as §1
# Escherichia coli [5] = experiment: Antibacterial activity against Escherichia coli 14-2 after 18 to 24 hrs by two-fold serial dilution method; method in brief: as §1
# Klebsiella pneumoniae [6] = experiment: Antibacterial activity against extended-spectrum beta-lactamase producing Klebsiella pneumoniae 14-17 after 18 to 24 hrs by two-fold serial dilution method; method in brief: as §1
# Klebsiella pneumoniae [7] = experiment: Antibacterial activity against extended-spectrum beta-lactamase producing Klebsiella pneumoniae 14-18 after 18 to 24 hrs by two-fold serial dilution method; method in brief: as §1
# Klebsiella pneumoniae [8] = experiment: Antibacterial activity against extended-spectrum beta-lactamase producing Klebsiella pneumoniae 14-19 after 18 to 24 hrs by two-fold serial dilution method; method in brief: as §1
# Klebsiella pneumoniae [9] = experiment: Antibacterial activity against Klebsiella pneumoniae 14-1 after 18 to 24 hrs by two-fold serial dilution method; method in brief: as §1
# Klebsiella pneumoniae [10] = experiment: Antibacterial activity against Klebsiella pneumoniae 14-2 after 18 to 24 hrs by two-fold serial dilution method; method in brief: as §1
# Klebsiella pneumoniae [11] = experiment: Antibacterial activity against Klebsiella pneumoniae 14-3 after 18 to 24 hrs by two-fold serial dilution method; method in brief: as §1
# Klebsiella pneumoniae [12] = experiment: Antibacterial activity against Klebsiella pneumoniae 14-4 after 18 to 24 hrs by two-fold serial dilution method; method in brief: as §1
# Pseudomonas aeruginosa [13] = experiment: Antibacterial activity against Pseudomonas aeruginosa ATCC 27853 after 18 to 24 hrs by two-fold serial dilution method; method in brief: as §1
# Pseudomonas aeruginosa [14] = experiment: Antibacterial activity against Pseudomonas aeruginosa 14-9 after 18 to 24 hrs by two-fold serial dilution method; method in brief: as §1
# Pseudomonas aeruginosa [15] = experiment: Antibacterial activity against Pseudomonas aeruginosa 14-14 after 18 to 24 hrs by two-fold serial dilution method; method in brief: as §1
# Pseudomonas aeruginosa [16] = experiment: Antibacterial activity against Pseudomonas aeruginosa 14-15 after 18 to 24 hrs by two-fold serial dilution method; method in brief: as §1
# Pseudomonas aeruginosa [17] = experiment: Antibacterial activity against Pseudomonas aeruginosa 14-16 after 18 to 24 hrs by two-fold serial dilution method; method in brief: as §1
# Staphylococcus aureus [18] = experiment: Antibacterial activity against Staphylococcus aureus CMCC 26003 after 18 to 24 hrs by two-fold serial dilution method; method in brief: as §1
# Staphylococcus aureus [19] = experiment: Antibacterial activity against methicillin-sensitive Staphylococcus aureus 14-1 after 18 to 24 hrs by two-fold serial dilution method; method in brief: as §1
# Staphylococcus aureus [20] = experiment: Antibacterial activity against methicillin-sensitive Staphylococcus aureus 14-3 after 18 to 24 hrs by two-fold serial dilution method; method in brief: as §1
# Staphylococcus aureus [21] = experiment: Antibacterial activity against methicillin-sensitive Staphylococcus aureus 14-4 after 18 to 24 hrs by two-fold serial dilution method; method in brief: as §1
# Staphylococcus aureus [22] = experiment: Antibacterial activity against methicillin-resistant Staphylococcus aureus 14-4 after 18 to 24 hrs by two-fold serial dilution method
# Method in brief: (§2)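 Agar media, standard twofold serial dilution. MIC is the lowest concentration giving complete inhibition of bacterial growth after incubation at 35 °C for 18–24 h. Ciprofloxacin and levofloxacin were run as comparators.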
# Staphylococcus aureus [23] = experiment: Antibacterial activity against methicillin-resistant Staphylococcus aureus 14-5 after 18 to 24 hrs by two-fold serial dilution method; method in brief: as §2
# [24] = tested on: Staphylococcus epidermidis; experiment: Antibacterial activity against methicillin-sensitive Staphylococcus epidermidis 14-2 after 18 to 24 hrs by two-fold serial dilution method; method in brief: as §1
# [25] = tested on: Staphylococcus epidermidis; experiment: Antibacterial activity against methicillin-resistant Staphylococcus epidermidis 14-21 after 18 to 24 hrs by two-fold serial dilution method; method in brief: as §2
# [26] = tested on: Staphylococcus epidermidis; experiment: Antibacterial activity against methicillin-resistant Staphylococcus epidermidis 14-22 after 18 to 24 hrs by two-fold serial dilution method; method in brief: as §2
# [27] = tested on: Staphylococcus epidermidis; experiment: Antibacterial activity against methicillin-resistant Staphylococcus epidermidis 14-37 after 18 to 24 hrs by two-fold serial dilution method; method in brief: as §2
# [28] = tested on: Staphylococcus epidermidis; experiment: Antibacterial activity against methicillin-resistant Staphylococcus epidermidis 14-39 after 18 to 24 hrs by two-fold serial dilution method; method in brief: as §2
# Streptococcus pneumoniae = experiment: Antibacterial activity against methicillin-resistant Streptococcus pneumoniae ATCC 19615 after 18 to 24 hrs by two-fold serial dilution method; method in brief: as §2
# Enterococcus faecium [29] = experiment: Antibacterial activity against Enterococcus faecium 14-2 after 18 to 24 hrs by two-fold serial dilution method; method in brief: as §1
# Enterococcus faecium [30] = experiment: Antibacterial activity against Enterococcus faecium 14-5 after 18 to 24 hrs by two-fold serial dilution method; method in brief: as §1
# Enterococcus faecium [31] = experiment: Antibacterial activity against Enterococcus faecium 14-6 after 18 to 24 hrs by two-fold serial dilution method; method in brief: as §1
# Enterococcus faecalis [32] = experiment: Antibacterial activity against Enterococcus faecalis 14-1 after 18 to 24 hrs by two-fold serial dilution method; method in brief: as §1
# Enterococcus faecalis [33] = experiment: Antibacterial activity against Enterococcus faecalis 14-2 after 18 to 24 hrs by two-fold serial dilution method; method in brief: as §1
Structure (SMILES),MIC (Escherichia coli [1]),MIC (Escherichia coli [2]),MIC (Escherichia coli [3]),MIC (Escherichia coli [4]),MIC (Escherichia coli [5]),MIC (Klebsiella pneumoniae [6]),MIC (Klebsiella pneumoniae [7]),MIC (Klebsiella pneumoniae [8]),MIC (Klebsiella pneumoniae [9]),MIC (Klebsiella pneumoniae [10]),MIC (Klebsiella pneumoniae [11]),MIC (Klebsiella pneumoniae [12]),MIC (Pseudomonas aeruginosa [13]),MIC (Pseudomonas aeruginosa [14]),MIC (Pseudomonas aeruginosa [15]),MIC (Pseudomonas aeruginosa [16]),MIC (Pseudomonas aeruginosa [17]),MIC (Staphylococcus aureus [18]),MIC (Staphylococcus aureus [19]),MIC (Staphylococcus aureus [20]),further results
CC1(CNC2CC2)CN(c2nc3c(cc2F)c(=O)c(C(=O)O)cn3C2CC2)C/C1=N/OCc1ccccc1 (stereo not drawn),1 µg/mL,32 µg/mL,> 128 µg/mL,> 128 µg/mL,> 128 µg/mL,128 µg/mL,128 µg/mL,128 µg/mL,64 µg/mL,64 µg/mL,> 128 µg/mL,> 128 µg/mL,64 µg/mL,64 µg/mL,128 µg/mL,128 µg/mL,128 µg/mL,< 0.008 µg/mL,2 µg/mL,0.5 µg/mL,MIC (Staphylococcus aureus [21]): 0.5 µg/mL; MIC (Staphylococcus aureus [22]): 2 µg/mL; MIC (Staphylococcus aureus [23]): 2 µg/mL; MIC [24]: 16 µg/mL; MIC [25]: 8 µg/mL; MIC [26]: 4 µg/mL; MIC [27]: 2 µg/mL; MIC [28]: 2 µg/mL; MIC (Streptococcus pneumoniae): 0.5 µg/mL; MIC (Enterococcus faecium [29]): 4 µg/mL; MIC (Enterococcus faecium [30]): 2 µg/mL; MIC (Enterococcus faecium [31]): 4 µg/mL; MIC (Enterococcus faecalis [32]): 64 µg/mL; MIC (Enterococcus faecalis [33]): 0.25 µg/mL
CO/N=C1/CN(c2c(F)cc3c(=O)c(C(=O)O)cn4c3c2OC[C@@H]4C)CC1CNC1CC1 (stereo partly drawn),0.5 µg/mL,> 64 µg/mL,> 64 µg/mL,> 64 µg/mL,> 64 µg/mL,4 µg/mL,4 µg/mL,8 µg/mL,32 µg/mL,32 µg/mL,> 64 µg/mL,> 64 µg/mL,64 µg/mL,64 µg/mL,> 64 µg/mL,> 64 µg/mL,64 µg/mL,4 µg/mL,64 µg/mL,16 µg/mL,MIC (Staphylococcus aureus [21]): 16 µg/mL; MIC (Staphylococcus aureus [22]): > 64 µg/mL; MIC (Staphylococcus aureus [23]): 64 µg/mL; MIC [24]: > 64 µg/mL; MIC [25]: > 64 µg/mL; MIC [26]: > 64 µg/mL; MIC [27]: 64 µg/mL; MIC [28]: > 64 µg/mL; MIC (Streptococcus pneumoniae): 8 µg/mL; MIC (Enterococcus faecium [29]): > 64 µg/mL; MIC (Enterococcus faecium [30]): 64 µg/mL; MIC (Enterococcus faecium [31]): > 128 µg/mL; MIC (Enterococcus faecalis [32]): > 64 µg/mL; MIC (Enterococcus faecalis [33]): 16 µg/mL
